Results from ChEMBL document CHEMBL1156597, “Structure-activity relationship of kahalalide F synthetic analogues” (J Med Chem, 2008).

Tests used:
DU-145 = test: Cytotoxicity against human DU145 cells after 48 hrs by SRB assay; assay type: functional, cell-based; conditions: Homo sapiens, DU-145, 48 h; for CC50: read-out: LC50 (the source's name)
Method in brief: (§1)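 Cells grown in RPMI 1640 with 10% FBS and penicillin/streptomycin at 37 °C and 5% CO₂, trypsinized, then seeded at 5 × 10³/well. After 18 h drug-free attachment, samples in DMSO/EtOH/PBS (0.5:0.5:99) were added for 48 h continuous exposure. Cells were fixed with cold TCA (1 h, 4 °C) and stained with SRB (10 min). Tris-solubilized stain read at 490 nm. Triplicate wells, mean ± SD; GI₅₀ derived.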

LNCaP = test: Cytotoxicity against human LNcaP cells after 48 hrs by SRB assay; assay type: functional; conditions: for CC50: read-out: LC50 (the source's name); method in brief: as §1
[1] = Cytotoxicity against human IGROV cells after 48 hrs by SRB assay; assay type: functional; conditions: for CC50: read-out: LC50 (the source's name); method in brief: as §1
[2] = Cytotoxicity against human IGROV-ET cells after 48 hrs by SRB assay; assay type: functional; conditions: for CC50: read-out: LC50 (the source's name); method in brief: as §1
SK-MEL-28 = test: Cytotoxicity against human SK-MEL-28 cells after 48 hrs by SRB assay; assay type: functional, cell-based; conditions: Homo sapiens, SK-MEL-28, 48 h; for CC50: read-out: LC50 (the source's name); method in brief: as §1
A549 = test: Cytotoxicity against human A549 cells after 48 hrs by SRB assay; assay type: functional, cell-based; conditions: Homo sapiens, A549, 48 h; method in brief: as §1
K562 = test: Cytotoxicity against human K562 cells after 48 hrs by SRB assay; assay type: functional; conditions: K562, 48 h; for CC50: read-out: LC50 (the source's name); method in brief: as §1
PANC-1 = test: Cytotoxicity against human PANC1 cells after 48 hrs by SRB assay; assay type: functional; conditions: PANC-1, 48 h; for CC50: read-out: LC50 (the source's name); method in brief: as §1
HT-29 = test: Cytotoxicity against human HT29 cells after 48 hrs by SRB assay; assay type: functional, cell-based; conditions: Homo sapiens, HT-29, 48 h; for CC50: read-out: LC50 (the source's name); method in brief: as §1
LoVo [3] = test: Cytotoxicity against human LoVo cells after 48 hrs by SRB assay; assay type: functional; conditions: for CC50: read-out: LC50 (the source's name)
LoVo [4] = test: Cytotoxicity against human doxorubicin resistant LoVo cells after 48 hrs by SRB assay; assay type: functional; conditions: for CC50: read-out: LC50 (the source's name); method in brief: as §1
HeLa = test: Cytotoxicity against human HeLa cells after 48 hrs by SRB assay; assay type: functional; conditions: for CC50: read-out: LC50 (the source's name); method in brief: as §1
[5] = Cytotoxicity against human HeLa-APL cells after 48 hrs by SRB assay; assay type: functional; method in brief: as §1
SK-BR-3 = test: Cytotoxicity against human SKBR3 cells after 48 hrs by SRB assay; assay type: functional; conditions: SK-BR-3, 48 h; for GI50: read-out: GI50; for CC50: read-out: LC50 (the source's name); method in brief: as §1

Compound	CC50 (DU-145) [nM]	CC50 (LNCaP) [nM]	GI50 ([1]; read-out: GI50) [nM]	CC50 [1] [nM]	GI50 ([2]; read-out: GI50) [nM]	CC50 [2] [nM]	GI50 (SK-MEL-28; read-out: GI50) [nM]	CC50 (SK-MEL-28) [nM]	LC50 (A549) [nM]	GI50 (A549; read-out: GI50) [nM]	CC50 (K562) [nM]	CC50 (PANC-1) [nM]	CC50 (HT-29) [nM]	GI50 (LoVo [3]) [nM]	TGI (LoVo [3]) [nM]	CC50 (LoVo [3]) [nM]	CC50 (LoVo [4]) [nM]	GI50 (HeLa) [nM]	CC50 (HeLa) [nM]	LC50 (concentration giving 50% net cell kill) [5] [nM]	also measured
C/C=C1\NC(=O)[C@H](Cc2ccccc2)NC(=O)[C@@H](C(C)C)NC(=O)[C@@H]([C@H](C)CC)NC(=O)[C@H](NC(=O)[C@H](NC(=O)[C@H](CCCN)NC(=O)[C@H]2CCCCN2C(=O)[C@H](NC(=O)[C@@H](NC(=O)[C@@H](NC(=O)[C@H](NC(=O)CC[C@@H](C)CC)C(C)C)[C@@H](C)O)C(C)C)C(C)C)[C@H](C)CC)[C@H](C)OC(=O)[C@H](C(C)C)NC1=O	1300	1310	1390	487	894	483	1590	1360	6720	8000	2160	2020	447	2250	2340	678	1700	3080	1080	978	GI50 [1]: 786 nM; GI50 [2]: 632 nM; TGI (SK-MEL-28): 1470 nM; TGI (A549): 8700 nM; GI50 (LoVo [4]): 1220 nM; TGI (LoVo [4]): 1820 nM; TGI (HeLa): 2660 nM; GI50 [5]: 1510 nM; TGI [5]: 1450 nM
C/C=C1\NC(=O)[C@H](Cc2ccccc2)NC(=O)[C@@H](C(C)C)NC(=O)[C@@H]([C@H](C)CC)NC(=O)[C@H](NC(=O)[C@H](NC(=O)[C@H](CCCN)NC(=O)[C@H]2CCCN2C(=O)[C@H](NC(=O)[C@H](CC(C)C)NC(=O)[C@@H](NC(=O)[C@H](NC(=O)CCCC(C)C)C(C)C)[C@@H](C)O)C(C)C)[C@H](C)CC)[C@H](C)OC(=O)[C@H](C(C)C)NC1=O	863	1230	464	375	350	383	964	8750	1110	1280	2300	2510	479	312	324	337	–	1020	765	807	GI50 (DU-145): 903 nM; GI50 (DU-145; read-out: GI50): 941 nM; GI50 (LNCaP): 1030 nM; TGI (LNCaP): 1120 nM; TGI [1]: 4020 nM; TGI [2]: 380 nM; TGI (SK-BR-3): 482 nM; GI50 (SK-BR-3): 445 nM; CC50 (SK-BR-3): 689 nM; TGI (SK-MEL-28): 9120 nM; TGI (A549): 1190 nM; GI50 (K562): 2100 nM; TGI (K562): 2210 nM; GI50 (PANC-1): 3290 nM; TGI (PANC-1): 4870 nM; GI50 (HT-29): 612 nM; TGI (HT-29): 679 nM; TGI (HeLa): 887 nM; GI50 [5]: 939 nM; TGI [5]: 871 nM
C/C=C1\NC(=O)[C@H](Cc2ccccc2)NC(=O)[C@@H](C(C)C)NC(=O)[C@@H]([C@H](C)CC)NC(=O)[C@H](NC(=O)[C@H](NC(=O)[C@H](CCCN)NC(=O)[C@@H]2CCCN2C(=O)[C@H](NC(=O)[C@@H](NC(=O)[C@@H](NC(=O)[C@H](NC(=O)CC[C@@H](C)CC)C(C)C)[C@@H](C)O)C(C)C)C(C)C)[C@H](C)CC)[C@H](C)OC(=O)[C@H](C(C)C)NC1=O	1430	1630	–	525	–	549	–	1620	6780	–	2180	2040	6760	–	–	794	1870	–	1090	986	–
C/C=C1\NC(=O)[C@H](Cc2ccccc2)NC(=O)[C@@H](C(C)C)NC(=O)[C@@H]([C@H](C)CC)NC(=O)[C@H](NC(=O)[C@H](NC(=O)[C@H](CCCN)NC(=O)[C@@H]2CC[C@H](c3ccccc3)N2C(=O)[C@H](NC(=O)[C@@H](NC(=O)[C@@H](NC(=O)[C@H](NC(=O)CC[C@@H](C)CC)C(C)C)[C@@H](C)O)C(C)C)C(C)C)[C@H](C)CC)[C@H](C)OC(=O)[C@H](C(C)C)NC1=O	1360	1550	–	499	–	5220	–	1540	6440	–	2080	1940	643	7330	6170	756	1780	–	1040	938	–
C/C=C1\NC(=O)[C@H](Cc2ccccc2)NC(=O)[C@@H](C(C)C)NC(=O)[C@@H]([C@H](C)CC)NC(=O)[C@H](NC(=O)[C@H](NC(=O)[C@H](CCCN)NC(=O)[C@H]2CCCN2C(=O)[C@H](NC(=O)[C@@H](NC(=O)[C@@H](NC(=O)[C@H](NC(=O)c2ccc(C(F)(F)F)cc2)C(C)C)[C@@H](C)O)C(C)C)C(C)C)[C@H](C)CC)[C@H](C)OC(=O)[C@H](C(C)C)NC1=O	800	799	247	321	140	294	839	809	473	202	2340	2430	76.5	253	268	286	–	348	601	717	GI50 (DU-145): 685 nM; GI50 (DU-145; read-out: GI50): 310 nM; GI50 (LNCaP): 341 nM; TGI (LNCaP): 621 nM; GI50 [1]: 236 nM; GI50 [2]: 223 nM; TGI (SK-BR-3): 289 nM; GI50 (SK-BR-3): 303 nM; CC50 (SK-BR-3): 223 nM; GI50 (SK-MEL-28): 823 nM; GI50 (A549): 254 nM; GI50 (PANC-1): 1840 nM; TGI (PANC-1): 2260 nM; TGI (HeLa): 526 nM; GI50 [5]: 519 nM; TGI [5]: 665 nM
